The values below come from ChEMBL document CHEMBL2169774, “Stabilization and structural alteration of the G-quadruplex DNA made from the human telomeric repeat mediated by Tröger's base based novel benzimidazole derivatives” (J Med Chem, 2012).

SMILES strings stand for the structures. The source made the active and inactive calls. No cut-off for these calls is given here.

Series [1] deals with NIH3T3. Nature of the series: Cytotoxicity in mouse NIH/3T3 cells incubated for 6 to 48 hrs by MTT assay. Format: cell-based. The method, boiled down: (§1)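 HeLa, A549 or NIH3T3 cells (15.0 × 10³/well) were grown 24 h to 70% confluency. Ligand was applied at various concentrations in 0.2% FBS for 6 or 48 h at 37 °C. Medium was then replaced with DMEM/10% FBS and growth continued 42 h. MTT was added for 4 h and formazan dissolved in DMSO. Absorbance read at 595 nm, in triplicate, viability normalized to untreated cells.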

The subject of series [2] is A549. The experiment in a line: Cytotoxicity in human A549 cells incubated for 6 to 48 hrs by MTT assay. In kind it is functional, cell-based. The procedure, abridged:
as §1

The subject of series [3] is Nucleic Acid. Nature of the series: Binding affinity to human d[G3(T2AG3)3] G-quadruplex DNA assessed formation of G-quadruplex parallel strands in 100 mM KCl buffer by CD spectroscopy. Format: nucleic-acid assay. The method, boiled down:
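Hum21 (4 μM strand) was heated at 90 °C for 5 min together with ligand (40 μM), then cooled slowly in 100 mM KCl buffer (10 mM Tris-HCl, 0.1 mM EDTA, pH 7.4). CD spectra were recorded to assign parallel or antiparallel topology.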

The test system of series [4] is HEK-293T. Nature of the series: Cytotoxicity in transformed HEK293T cells incubated for 6 to 48 hrs by MTT assay. In kind it is functional, cell-based. The following applies: Homo sapiens. The procedure, abridged:
(§2)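 HEK293 and HEK293T cells were seeded at 8.0 × 10³/well and run as in the short-term MTT protocol: treatment in 0.2% FBS, then medium change and 595 nm formazan read-out. Figure data reflect 48 h exposure, six replicates per point.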

Series [5] relates to Nucleic Acid. The experiment in a line: Binding affinity to human d[G3(T2AG3)3] G-quadruplex DNA assessed as change in melting temperature at 20 uM in NaCl buffer. Format: nucleic-acid assay. The procedure, abridged:
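CD melting at 295 nm of Hum21 G4DNA (2 μM strand) preformed in 10 mM Tris-HCl, 100 mM NaCl, 0.1 mM EDTA. Ligand at r = 10. ΔTm is complexed minus free Tm, mean of two experiments.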

Series [6] relates to Nucleic Acid. The experiment in a line: Binding affinity to human d[G3(T2AG3)3] G-quadruplex DNA in LiCl+ Na+ buffer by CD spectroscopy. In kind it is nucleic-acid assay. The procedure, abridged: (§3)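 CD titration of preformed Hum21 G4DNA (4 μM) in 100 mM LiCl, 10 mM sodium cacodylate, 0.1 mM EDTA, pH 7.4. Ligand was added stepwise from 0 to 160 μM in 20 μM steps. Peaks at 250 and 295 nm and the induced CD band were monitored.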

Series [7] has as its system Nucleic Acid. Nature of the series: Binding affinity to human d[G3(T2AG3)3] G-quadruplex DNA assessed as change in structure in CD spectral profile in LiCl buffer by CD spectroscopy. Format: nucleic-acid assay. The procedure, abridged:
(§4)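 Hum21 G4DNA (4 μM strand) was preformed in 10 mM Tris-HCl with 100 mM LiCl and 0.1 mM EDTA, pH 7.4. It was then titrated with ligand and CD spectra were recorded.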

For series [8], the system named is Nucleic Acid. The experiment in a line: Binding affinity to human d[G3(T2AG3)3] G-quadruplex DNA assessed as change in melting temperature at 10 uM in LiCl-Na buffer. In kind it is nucleic-acid assay. The method, boiled down: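 CD melting of Hum21 G4DNA (4 μM strand) preformed by heating at 90 °C for 5 min then slow cooling over 24 h in 100 mM LiCl, 10 mM sodium cacodylate, 0.1 mM EDTA, pH 7.4. Ligand added at [ligand]/[DNA] r = 5. Melting followed at 295 nm. ΔTm is ligand-bound minus free Tm, average of two runs.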

In series [9] the test system is Nucleic Acid. Nature of the series: Binding affinity to human d[G3(T2AG3)3] G-quadruplex DNA assessed as change in melting temperature at 20 uM in KCl buffer. In kind it is nucleic-acid assay. The procedure, abridged: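 CD melting of preformed Hum21 G4DNA (2 μM) in 10 mM Tris-HCl, 100 mM KCl, 0.1 mM EDTA, read at 292 nm. Ligand added at r = 10. ΔTm is bound minus free Tm, average of two runs.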

The subject of series [10] is HeLa. The experiment in a line: Cytotoxicity in human HeLa cells at 4 uM up to 15 days by […]. Format: functional. The method, boiled down:
(§5)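 Long-term proliferation: HeLa, A549 or NIH3T3 cells were seeded at 5.0 × 10⁴/well. They were exposed to 4 μM ligand, or 0.1% DMSO as vehicle, every 5 days. Cells were counted and reseeded at half the population over 15 days, and population versus time was plotted.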

Series [11] concerns Nucleic Acid. Nature of the series: Binding affinity to human d[G3(T2AG3)3] G-quadruplex DNA assessed as change in structure in CD spectral profile in 100 mM KCl buffer by CD spectroscopy. Format: nucleic-acid assay. The method, boiled down:
(§6)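 CD spectral titration of preformed Hum21 G4DNA (4 μM) in 10 mM Tris-HCl, 100 mM KCl, 0.1 mM EDTA, pH 7.4. Ligand was added at 0–160 μM in 20 μM increments. The induced CD band was followed.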

Series [12] concerns Nucleic Acid. The experiment in a line: Binding affinity to human d[G3(T2AG3)3] G-quadruplex DNA in 100 mM KCl buffer by CD spectroscopy. In kind it is nucleic-acid assay. The procedure, abridged: as §6
In series [13] the target is Telomerase reverse transcriptase (Homo sapiens, UniProt O14746). Nature of the series: Inhibition of telomerase extracted from human A549 cells by TRAP-LIG assay. In kind it is cell-free. The procedure, abridged:
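Three-step TRAP-LIG assay with A549 protein extract (500 ng/sample) and TS primer in TRAP buffer (pH 8.3, 68 mM KCl), ligand at 5–60 μM. Elongation ran at 30 °C for 10 min. Ligand was then removed on a spin column. PCR with ACX primer ran 30 cycles. Products were resolved on 10% PAGE and read by phosphorimager. IC50 is the mean of three experiments.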

Series [14] deals with Nucleic Acid. The experiment in a line: Binding affinity to human d[G3(T2AG3)3] G-quadruplex DNA in LiCl buffer by CD spectroscopy. In kind it is nucleic-acid assay. The method, boiled down:
as §4

The subject of series [15] is NIH3T3. Nature of the series: Cytotoxicity in mouse NIH/3T3 cells at 4 uM up to 15 days […]. In kind it is cell-based. The following applies: nih3t3, 360 h. The method, boiled down: as §5
The subject of series [16] is Nucleic Acid. Nature of the series: Binding affinity to human d[G3(T2AG3)3] G-quadruplex DNA assessed as change in melting temperature at 20 uM in KCl buffer using compound which is heated to 90 degC for 5 mins followed by slow cooling. Format: nucleic-acid assay. The procedure, abridged: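 Hum21 (2 μM) was folded in KCl buffer (10 mM Tris-HCl, 100 mM KCl, 0.1 mM EDTA) with ligand present at r = 10, by heating to 90 °C for 5 min and cooling slowly. CD melting was read at 266 nm. ΔTm is taken against free G4DNA, mean of two experiments.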

The subject of series [17] is Nucleic Acid. Nature of the series: Induction of topology changes in human d[G3(T2AG3)3] G-quadruplex DNA in 100 uM KCl buffer by EMSA method. Format: nucleic-acid assay. The note with it: in the assay text read “100 mM KCl” for “100 uM KCl”. The procedure, abridged:
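5′-32P-labelled Hum21 G4DNA (5 μM) was used under two conditions. In one, it was preformed in 100 mM KCl and then given ligand (25 μM). In the other, it was folded with ligand (15–60 μM) by heating at 90 °C for 5 min and slow cooling in 100 mM KCl. Samples were run on native polyacrylamide gel with a dT20 mobility marker.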

Series [18] relates to Nucleic Acid. Nature of the series: Binding affinity to human d[G3(T2AG3)3] G-quadruplex DNA by UV-vis titration based assay. In kind it is nucleic-acid assay. The method, boiled down:
(§7)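 UV–vis absorption titration of ligand with preformed Hum21 G4DNA, or with calf thymus duplex DNA. Hypochromicity data were converted to Scatchard plots, and the apparent association constant was obtained by linear fitting.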

The subject of series [19] is HeLa. Nature of the series: Cytotoxicity in human HeLa cells incubated for 6 to 48 hrs by MTT assay. Format: functional, cell-based. The method, boiled down: as §1
Series [20] deals with Nucleic Acid. The experiment in a line: Ratio of Kapp for human d[G3(T2AG3)3] G-quadruplex DNA to Kapp for calf thymus duplex DNA. In kind it is nucleic-acid assay. The method, boiled down: as §7
For series [21], the system named is A549. The experiment in a line: Cytotoxicity in human A549 cells at 4 uM up to 15 days […]. In kind it is functional. The method, boiled down:
as §5

Series [22] concerns Nucleic Acid. Nature of the series: Binding affinity to human d[G3(T2AG3)3] G-quadruplex DNA assessed as change in structure in CD spectral profile in LiCl+ Na+ buffer by CD spectroscopy. In kind it is nucleic-acid assay. The method, boiled down:
as §3

For series [23], the system named is HEK293. Nature of the series: Cytotoxicity in HEK293 cells incubated for 6 to 48 hrs by MTT assay. Format: cell-based. The note with it: human. The method, boiled down: as §2

Sequence of Telomerase reverse transcriptase (O14746 whole entry): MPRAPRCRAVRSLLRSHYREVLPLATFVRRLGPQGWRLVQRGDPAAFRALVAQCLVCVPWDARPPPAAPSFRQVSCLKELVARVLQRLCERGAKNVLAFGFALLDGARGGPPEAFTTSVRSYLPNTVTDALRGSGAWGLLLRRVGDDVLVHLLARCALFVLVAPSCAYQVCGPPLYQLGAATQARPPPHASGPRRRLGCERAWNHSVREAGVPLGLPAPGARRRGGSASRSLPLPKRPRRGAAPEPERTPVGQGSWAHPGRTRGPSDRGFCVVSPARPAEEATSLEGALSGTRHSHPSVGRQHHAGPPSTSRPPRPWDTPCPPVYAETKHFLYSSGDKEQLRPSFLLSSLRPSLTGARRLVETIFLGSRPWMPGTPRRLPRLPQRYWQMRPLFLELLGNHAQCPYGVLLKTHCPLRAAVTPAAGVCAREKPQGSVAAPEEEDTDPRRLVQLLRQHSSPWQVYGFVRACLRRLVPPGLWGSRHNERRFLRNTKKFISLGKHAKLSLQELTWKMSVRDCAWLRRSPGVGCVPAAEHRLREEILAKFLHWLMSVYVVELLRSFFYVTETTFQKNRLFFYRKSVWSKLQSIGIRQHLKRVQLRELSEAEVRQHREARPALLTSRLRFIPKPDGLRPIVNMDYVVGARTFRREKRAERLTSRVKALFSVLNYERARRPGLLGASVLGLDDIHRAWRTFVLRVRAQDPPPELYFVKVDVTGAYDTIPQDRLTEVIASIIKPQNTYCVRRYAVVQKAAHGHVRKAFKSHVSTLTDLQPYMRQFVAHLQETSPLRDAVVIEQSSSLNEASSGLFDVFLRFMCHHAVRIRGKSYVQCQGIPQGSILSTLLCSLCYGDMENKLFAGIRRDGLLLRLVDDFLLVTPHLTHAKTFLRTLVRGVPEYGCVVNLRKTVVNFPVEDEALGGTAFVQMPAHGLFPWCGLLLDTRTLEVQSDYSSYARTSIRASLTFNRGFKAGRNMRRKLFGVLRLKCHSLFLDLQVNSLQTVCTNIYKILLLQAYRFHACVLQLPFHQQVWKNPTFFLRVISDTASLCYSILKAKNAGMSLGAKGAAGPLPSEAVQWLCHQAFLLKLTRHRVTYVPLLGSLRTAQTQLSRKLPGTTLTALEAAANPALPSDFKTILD

On to `CN1CCN(c2ccc3nc(-c4ccc5c(c4)CN4CN5Cc5cc(-c6nc7ccc(N8CCN(C)CC8)cc7[nH]6)ccc54)[nH]c3c2)CC1`, for which the Activity entry in [1] was “Toxic”; in series [10], 100%; in [15], “Toxic”; in [21], 100%; in series [23], “Toxic”. The result in series [2], in series [3], in [4], in series [6], in series [12] and in series [14] was Active. The result in [19] was Active. Besides, the ΔTm stood at 9 °C in [5], 9.3 °C in series [8], 8 °C in series [9] and 15 °C in series [16]. Further, the result in series [7], in [11], in series [17] and in [22] was inactive. In [13], this molecule registered an IC50 of 34.7 µM. In series [18], this molecule displayed a Kapp of 1.4 ×10⁵ /M. For the same molecule, in [20], the Ratio amounted to 100.
As for `OCCN1CCN(c2ccc3nc(-c4ccc5c(c4)CN4CN5Cc5cc(-c6nc7ccc(N8CCN(CCO)CC8)cc7[nH]6)ccc54)[nH]c3c2)CC1`, the Activity entry in series [1] was “Toxic”; in series [15], “Toxic”; in [21] (record 2) it was 100%; in series [23] it was “Toxic”. Also, the outcome in series [2], in series [3], in series [4], in series [6], in series [10] and in series [12] was Active. Besides, the outcome in [14], in series [17], in series [19] and in [21] was Active. Besides, the ΔTm in series [5] is 11 °C; in series [8], 9.5 °C; in [9] it was 10 °C; in series [16] it was 17 °C. For the same molecule, the outcome in [7], in series [11] and in [22] was inactive. This molecule displayed an IC50 in series [13] of 14.5 µM. Further, the Kapp in series [18] was determined as 4.2 ×10⁵ /M. Also, in series [20], the Ratio was determined as 100.
